The results in this text go back to ChEMBL document CHEMBL1806388, “3-(3-Phenoxybenzyl)amino-β-carboline: a novel antitumor drug targeting α-tubulin” (Bioorg Med Chem Lett, 2011).

Structures are written as SMILES. Active and inactive are the calls of the source. The calls are words filed in the database; no cut-off is given here.

A short description of experiment [1]: Cytotoxicity against human HeLaS3 cells after 24 to 72 hrs by MTT assay. The class given is functional, cell-based. Conditions: HeLa S3. In a few lines: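 Growth inhibition of HeLa S-3 cells measured by MTT assay; IC50 taken as the drug concentration inhibiting cell growth by 50%. Values are mean ± S.D. of four independent experiments, each run in triplicate.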
Background: Tetrazolium dyes change colour on reduction, which living cells bring about.

A short description of experiment [2]: Cell cycle arrest in human HeLaS3 cells assessed as accumulation at G2/M phase at 150 nM after 24 hrs using propidium iodide staining by flow cytometry (reference value: 22.45%). To be noted: HeLa S3.
Experiment [3] is described as follows: Cell cycle arrest in human HeLaS3 cells assessed as accumulation at G1 phase at 150 nM after 12 hrs using propidium iodide staining by flow cytometry (reference value: 56.42%). Conditions: HeLa S3. A general note: A flow cytometer gives signals particle by particle.
The species entered for experiment [4] is Homo sapiens. Nature of the experiment: Binding affinity to enolase in human HeLaS3 whole cell extract by MALDI/TOF-MS nalaysis.
Experiment [5] can be described thus: Cell cycle arrest in human HeLaS3 cells assessed as accumulation at S phase at 150 nM after 12 hrs using propidium iodide staining by flow cytometry (reference value: 19.62%). Conditions: HeLa S3.
Experiment [6] in a line: Cell cycle arrest in human HeLaS3 cells assessed as accumulation at G2/M phase at 150 nM after 48 hrs using propidium iodide staining by flow cytometry (reference value: 22.45%). Conditions: HeLa S3.
The nature of experiment [7]: Cell cycle arrest in human HeLaS3 cells assessed as accumulation at S phase at 150 nM after 36 hrs using propidium iodide staining by flow cytometry (reference value: 19.62%). To be noted: HeLa S3.
The test system of experiment [8] is HeLa S3. The experiment in a line: Induction of apoptosis in human HeLaS3 cells assessed as DNA fragmentation at 150 to 1000 nM after 48 hrs by electrophoresis analysis. The class given is functional, cell-based. In a few lines:
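HeLa S-3 cells exposed to 0–1000 nM for 48 h; genomic DNA extracted and run on a 2% agarose gel next to a 100 bp ladder to look for fragmentation.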

The nature of experiment [9]: Cell cycle arrest in human HeLaS3 cells assessed as accumulation at sub-G1 phase at 150 nM after 12 hrs using propidium iodide staining by flow cytometry (reference value: 1.51%). Conditions: HeLa S3.
In experiment [10] the test system is HeLa S3. The experiment in a line: Induction of apoptosis in human HeLaS3 cells assessed as fragmented nuclei at 150 to 1000 nM after 48 hrs using Hoechst 33342 staining by confocal laser microscopic analysis. The class given is functional, cell-based. In a few lines:
(§1)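 HeLa S-3 cells treated with 0, 150, 300 or 1000 nM for 48 h, then nuclei stained with Hoechst 33342 and examined by fluorescence microscopy for chromatin condensation and fragmented nuclei.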

Experiment [11] is described as follows: Cell cycle arrest in human HeLaS3 cells assessed as accumulation at G2/M phase at 150 nM after 12 hrs using propidium iodide staining by flow cytometry (reference value: 22.45%). Conditions: HeLa S3.
Experiment [12] in a line: Cell cycle arrest in human HeLaS3 cells assessed as accumulation at G1 phase at 150 nM after 36 hrs using propidium iodide staining by flow cytometry (reference value: 56.42%). To be noted: HeLa S3.
The subject of experiment [13] is HeLa S3. Nature of the experiment: Induction of apoptosis in human HeLaS3 cells assessed as chromatin condensation at 150 to 1000 nM after 48 hrs using Hoechst 33342 staining by confocal laser microscopic analysis. The experiment is classed as functional, cell-based. In a few lines:
as §1

A short description of experiment [14]: Cell cycle arrest in human HeLaS3 cells assessed as accumulation at sub-G1 phase at 150 nM after 36 hrs using propidium iodide staining by flow cytometry (reference value: 1.51%). To be noted: HeLa S3.
The species entered for experiment [15] is Homo sapiens. The experiment in a line: Binding affinity to alpha-tubulin in human HeLaS3 whole cell extract by MALDI/TOF-MS nalaysis.
Experiment [16] can be described thus: Cell cycle arrest in human HeLaS3 cells assessed as accumulation at G1 phase at 150 nM after 24 hrs using propidium iodide staining by flow cytometry (reference value: 56.42%). Conditions: HeLa S3.
A short description of experiment [17]: Cell cycle arrest in human HeLaS3 cells assessed as accumulation at sub-G1 phase at 150 nM after 24 hrs using propidium iodide staining by flow cytometry (reference value: 1.51%). To be noted: HeLa S3.
Experiment [18] is described as follows: Cell cycle arrest in human HeLaS3 cells assessed as accumulation at S phase at 150 nM after 48 hrs using propidium iodide staining by flow cytometry (reference value: 19.62%). To be noted: HeLa S3.
The nature of experiment [19]: Cell cycle arrest in human HeLaS3 cells assessed as accumulation at sub-G1 phase at 150 nM after 48 hrs using propidium iodide staining by flow cytometry (reference value: 1.51%). Conditions: HeLa S3.
Experiment [20] is described as follows: Cell cycle arrest in human HeLaS3 cells assessed as accumulation at S phase at 150 nM after 24 hrs using propidium iodide staining by flow cytometry (reference value: 19.62%). Conditions: HeLa S3.
The nature of experiment [21]: Cell cycle arrest in human HeLaS3 cells assessed as accumulation at G1 phase at 150 nM after 48 hrs using propidium iodide staining by flow cytometry (reference value: 56.42%). To be noted: HeLa S3.
Experiment [22] can be described thus: Cell cycle arrest in human HeLaS3 cells assessed as accumulation at G2/M phase at 150 nM after 36 hrs using propidium iodide staining by flow cytometry (reference value: 22.45%). To be noted: HeLa S3.
The test system of experiment [23] is HeLa S3. The experiment in a line: Induction of apoptosis in human HeLaS3 cells assessed as increase of activated caspase 3 level by Western blot analysis. The class given is functional, cell-based. Conditions: TDE = time-dependent effect. The procedure, abridged:
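Cleaved caspase-3 detected by Western blot of HeLa S-3 cell extracts after 6, 12, 24 or 48 h treatment; untreated extract as control, β-actin as loading control.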
(In general: Immunoblotting shows a protein as a band on a membrane.)

What is called IC50 is the concentration needed to halve the response being measured. Turning to `c1ccc(-c2ccccc2CNc2cc3c(cn2)[nH]c2ccccc23)cc1`, in experiment [1], the midpoint of inhibition, the IC50, lay at 3 µM. The same measure, in the same setting: for `COc1ccccc1CNc1cc2c(cn1)[nH]c1ccccc12` the value was 0.8 µM. Compound `COc1cc(CNc2cc3c(cn2)[nH]c2ccccc23)cc(OC)c1` registered an IC50 in experiment [1] of 1.7 µM. Against the preceding compound, the IC50 is about 2.1-fold higher. Same read-out and setting: for `COc1cccc(CNc2cc3c(cn2)[nH]c2ccccc23)c1OC` the value was 3.2 µM.

For `c1ccc(Oc2ccc(CNc3nccc4c3[nH]c3ccccc34)cc2)cc1`, the IC50 in experiment [1] is 15 µM. The same measure, in the same setting: under `COc1ccc(CNc2cc3c(cn2)[nH]c2ccccc23)cc1OC` stands over 100 µM; under `O=[N+]([O-])c1ccccc1CNc1cc2c(cn1)[nH]c1ccccc12`, 14 µM; under `Cc1cccc(CNc2nccc3c2[nH]c2ccccc23)c1`, 22 µM.

`c1ccc(CNc2nccc3c2[nH]c2ccccc23)cc1` yielded an IC50 in experiment [1] of 24 µM. On the same count and under the same terms, for `FC(F)(F)c1ccc(CNc2cc3c(cn2)[nH]c2ccccc23)cc1` the value was 47 µM. The same measure, in the same setting: for `Clc1ccc(CNc2nccc3c2[nH]c2ccccc23)cc1Cl` the value was 20 µM; for `COc1cccc(OC)c1CNc1cc2c(cn1)[nH]c1ccccc12`, 2.3 µM; for `Oc1cccc(CNc2cc3c(cn2)[nH]c2ccccc23)c1`, 0.92 µM. On the same count and under the same terms, for `Cc1ccccc1CNc1nccc2c1[nH]c1ccccc12` the value was 13 µM; for `c1ccc(Oc2ccc(CNc3cc4c(cn3)[nH]c3ccccc34)cc2)cc1`, 1.2 µM; for `Cc1ccccc1CNc1cc2c(cn1)[nH]c1ccccc12`, 0.3 µM.

In the case of `Oc1ccc(CNc2cc3c(cn2)[nH]c2ccccc23)cc1`, the IC50 in experiment [1] amounted to 1.7 µM.

`COc1cccc(CNc2nccc3c2[nH]c2ccccc23)c1`: in [1], it took 24 µM to reach half-maximal inhibition (IC50). On the same count and under the same terms, for `COc1cc(CNc2cc3c(cn2)[nH]c2ccccc23)cc(OC)c1OC` the value was 0.22 µM. Still for that read-out and setting: under `c1ccc(-c2ccc(CNc3cc4c(cn3)[nH]c3ccccc34)cc2)cc1` stands over 30 µM; under `Cc1ccc(CNc2cc3c(cn2)[nH]c2ccccc23)cc1`, 6.2 µM.

Compound `Cc1ccc(CNc2nccc3c2[nH]c2ccccc23)cc1` displayed an IC50 in experiment [1] of 26 µM. As to `COc1ccc(CNc2cc3c(cn2)[nH]c2ccccc23)c(OC)c1`, the IC50 in [1] was 4.8 µM. This IC50 is about 5.4-fold lower than that of the compound before. Compound `Clc1ccccc1CNc1cc2c(cn1)[nH]c1ccccc12` registered an IC50 in experiment [1] of 1 µM. The same measure, in the same setting: for `COc1ccc(CNc2cc3c(cn2)[nH]c2ccccc23)c(OC)c1OC` the value was 4 µM; for `O=[N+]([O-])c1cccc(CNc2cc3c(cn2)[nH]c2ccccc23)c1`, over 30 µM; for `COc1ccc(CNc2cc3c(cn2)[nH]c2ccccc23)cc1`, 20 µM. With `Oc1ccccc1CNc1nccc2c1[nH]c1ccccc12`, in [1], inhibition was half-maximal at 19 µM (IC50). Take `FC(F)(F)c1ccccc1CNc1cc2c(cn1)[nH]c1ccccc12`: in [1], the IC50 is 6.7 µM. Still for that read-out and setting: under `c1ccc(Oc2cccc(CNc3nccc4c3[nH]c3ccccc34)c2)cc1` stands 2.3 µM; under `Cc1cccc(CNc2cc3c(cn2)[nH]c2ccccc23)c1`, 0.21 µM. Still for that read-out and setting: under `Oc1ccccc1CNc1cc2c(cn1)[nH]c1ccccc12` stands 28 µM.

With `Clc1cccc(CNc2nccc3c2[nH]c2ccccc23)c1`, in [1], the half-inhibitory concentration (IC50) was found to be 20 µM. Same read-out and setting: under `COc1ccc(CNc2nccc3c2[nH]c2ccccc23)cc1` stands 22 µM; under `FC(F)(F)c1cccc(CNc2cc3c(cn2)[nH]c2ccccc23)c1`, 3.1 µM; under `Clc1ccc(CNc2nccc3c2[nH]c2ccccc23)cc1`, 18 µM.

For the compound `c1ccc(CNc2cc3c(cn2)[nH]c2ccccc23)cc1`, in experiment [1], the IC50 came to 0.11 µM. Same read-out and setting: for `Clc1ccccc1CNc1nccc2c1[nH]c1ccccc12` the value was 19 µM; for `COc1ccccc1CNc1nccc2c1[nH]c1ccccc12`, 15 µM. `COc1ccc(OC)c(CNc2cc3c(cn2)[nH]c2ccccc23)c1` returned an IC50 in experiment [1] of 6.1 µM. In the case of `c1ccc(Oc2cccc(CNc3cc4c(cn3)[nH]c3ccccc34)c2)cc1`, the Activity in experiment [2] was found to be 30%; in experiment [3], 8.4%; in experiment [5], 15.4%; in experiment [6], 9.52%; in [7] it was 15.6%; in experiment [9] it was 9.72%. The Activity in [11] stood at 65.9%; in experiment [12], 19%; in [14], 43.5%; in experiment [16] it was 21.2%; in experiment [17] it was 32.7%; in experiment [18], 20.2%. Further, the Activity is 50.1% in [19]; 15.9% in experiment [20]; 18.4% in [21]; 19.2% in experiment [22]; “tde” with HeLa S3 [23]. Also, the outcome in the experiment filed under Homo sapiens [4], with HeLa S3 [8], with HeLa S3 [10], in the experiment with HeLa S3 [13] and in the experiment listed under Homo sapiens [15] was Active. Also, half-maximal inhibition in experiment [1] (IC50) required 0.074 µM. Consider `c1ccc(COc2cccc(CNc3cc4c(cn3)[nH]c3ccccc34)c2)cc1`, for which the IC50 in experiment [1] amounted to 0.38 µM. Same read-out and setting: under `COc1cccc(CNc2cc3c(cn2)[nH]c2ccccc23)c1` stands 0.79 µM; under `Clc1ccc(CNc2cc3c(cn2)[nH]c2ccccc23)cc1`, 6.1 µM; under `Clc1cccc(CNc2cc3c(cn2)[nH]c2ccccc23)c1`, 0.83 µM.
